B1: Osa-1-4 twister ribozyme (parent)
chain: CCGCCUAACACUGCCAAUGCCGGUCCCAAGCCCGGAUAAAAGUGGAGGGGGCGG

The data set covers variants of B1. Briefly: self-cleavage, relative activity (ratio to wild type); higher = more cleavage; co-transcriptional. In outline: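 Relative activity is the fraction cleaved divided by that of the wild-type ribozyme. The library came from a DNA template for a 54-nucleotide Oryza sativa twister ribozyme, doped at the 48 positions downstream of the cleavage site with 97 % wild-type base and 1 % of each other base. After 2 h of in vitro transcription at 37 °C with co-transcriptional self-cleavage, the RNA was reverse-transcribed with a template-switching oligonucleotide, amplified by PCR and deep-sequenced, and reads with or without upstream sequence gave the cleavage status.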
Regarding C52A G45C, the self-cleavage came to 0.07.
With C52A G45U, the self-cleavage turned out to be 0.1.
As to C52A G45A, the self-cleavage was found to be 0.26.
As for C52A G44A, the self-cleavage is 0.98.
C52A G44U: the self-cleavage turned out to be 0.93.
Turning to C52A G44C, the self-cleavage was determined as 0.96.
In the case of G51A U18A, the self-cleavage came out at 0.62.
As for G51A U18G, the self-cleavage was 0.64.
With G51A U18C the figure was 0.46; with G49U G54A, 0.1; with G49U G54U, 0.26.
The result for G49U G54C reads 0.06; that for G50A U37C, 0.84.
On to G50A U37A, for which the self-cleavage amounted to 0.38.
The result for G50A U37G reads 0.74; that for G51C U12C, 0.04; that for G51C U12G, 0.05.
Regarding G51C U12A, the self-cleavage was found to be 0.05.
G49A U24A: the self-cleavage turned out to be 0.05.
With G49A U24G the figure was 0.01; with G49A U24C, 0.05; with C52A U43A, 0.85.
On to C52A U43G, for which the self-cleavage was 0.37.
C52A U43C: the self-cleavage turned out to be 0.5.
As to G50U U12C, the self-cleavage stood at 0.62.
With G50U U12G the figure was 0.47.
With G50U U12A the figure was 0.82; with G50A U18C, 0.45; with G50A U18G, 0.79.
As for G50A U18A, the self-cleavage came to 0.61.
On to C52A G22U, for which the self-cleavage is 0.17.
As to C52A G22A, the self-cleavage turned out to be 0.71.
The result for C52A G22C reads 0.07; that for G49A G54A, 0.15; that for G49A G54C, 0.11.
With G49A G54U, the self-cleavage was 0.39.
On to C52A G49A, for which the self-cleavage was determined as 0.21.
Consider C52A G49U, for which the self-cleavage worked out at 0.1.
Regarding C52A G49C, the self-cleavage was 0.08.
On to C52A G50C, for which the self-cleavage was found to be 0.14.
For C52A G50A, the self-cleavage amounted to 0.69.
With C52A G50U the figure was 0.25.
Turning to C52G G19A, the self-cleavage came out at 0.55.
Take C52G G19U: the self-cleavage stood at 0.27.
As to C52G G19C, the self-cleavage stood at 0.14.
With C52G G13C, the self-cleavage turned out to be 0.07.
With C52G G13A, the self-cleavage was found to be 0.12.
Take C52G G13U: the self-cleavage amounted to 0.06.
With G49C U18A, the self-cleavage was found to be 0.05.
The result for G49C U18G reads 0.09; that for G49C U18C, 0.05.
On to G50U U24A, for which the self-cleavage is 0.13.
On to G50U U24C, for which the self-cleavage is 0.28.
On to G50U U24G, for which the self-cleavage was determined as 0.02.
The result for G50A G54A reads 0.97.
As to G50A G54U, the self-cleavage amounted to 0.96.
With G50A G54C the figure was 0.99.
As for G49C U24C, the self-cleavage was determined as 0.05.
Take G49C U24G: the self-cleavage was 0.01.
As for G49C U24A, the self-cleavage worked out at 0.03.
For the variant G49U U24A, the self-cleavage came to 0.04.
In the case of G49U U24C, the self-cleavage stood at 0.04.
The result for G49U U24G reads 0.02; that for G50C U43G, 0.36; that for G50C U43C, 0.45.
As for G50C U43A, the self-cleavage was determined as 0.75.
Consider G51C G53C, for which the self-cleavage worked out at 0.04.
For the variant G51C G53A, the self-cleavage was 0.07.
With G51C G53U the figure was 0.06; with C52A G42U, 0.11.
Take C52A G42A: the self-cleavage came to 0.68.
Regarding C52A G42C, the self-cleavage was 0.16.
For the variant C52G G42U, the self-cleavage stood at 0.14.
With C52G G42A the figure was 0.75.
For C52G G42C, the self-cleavage was found to be 0.22.
With C52G G45C, the self-cleavage was 0.1.
With C52G G45U the figure was 0.14.
For C52G G45A, the self-cleavage worked out at 0.27.
With G49U G53A, the self-cleavage worked out at 0.07.
With G49U G53C, the self-cleavage worked out at 0.04.
The result for G49U G53U reads 0.07; that for G51C U18A, 0.12; that for G51C U18G, 0.13.
For G51C U18C, the self-cleavage was found to be 0.13.
With G50C G54C the figure was 0.1; with G50C G54A, 0.15; with G50C G54U, 0.32.
G49C G54U: the self-cleavage turned out to be 0.08.
For the variant G49C G54A, the self-cleavage turned out to be 0.06.
As to G49C G54C, the self-cleavage was found to be 0.05.
As for G51U U37C, the self-cleavage worked out at 0.51.
For G51U U37A, the self-cleavage came to 0.15.
Take G51U U37G: the self-cleavage came out at 0.4.
On to G51A G54C, for which the self-cleavage was 0.95.
As for G51A G54A, the self-cleavage worked out at 0.85.
Consider G51A G54U, for which the self-cleavage was found to be 0.83.
As for G49U G50C, the self-cleavage came out at 0.31.
Turning to G49U G50U, the self-cleavage worked out at 0.21.
The result for G49U G50A reads 0.5.
For the variant C52A U24A, the self-cleavage was found to be 0.14.
As to C52A U24C, the self-cleavage was 0.18.
In the case of C52A U24G, the self-cleavage was found to be 0.04.
Consider C52G G30U, for which the self-cleavage worked out at 0.05.
Turning to C52G G30A, the self-cleavage is 0.06.
Consider C52G G30C, for which the self-cleavage worked out at 0.07.
Consider G51U U12G, for which the self-cleavage worked out at 0.05.
Take G51U U12C: the self-cleavage turned out to be 0.08.
With G51U U12A, the self-cleavage amounted to 0.09.
Regarding G49C G53A, the self-cleavage came out at 0.06.
Turning to G49C G53C, the self-cleavage turned out to be 0.03.
The result for G49C G53U reads 0.05; that for C52A U12G, 0.18.
For the variant C52A U12A, the self-cleavage stood at 0.71.
Turning to C52A U12C, the self-cleavage is 0.48.
Take G51U U24G: the self-cleavage was determined as 0.02.
Take G51U U24C: the self-cleavage is 0.05.
On to G51U U24A, for which the self-cleavage was found to be 0.05.
On to C52A G19A, for which the self-cleavage was 0.42.
With C52A G19C, the self-cleavage was 0.08.
On to C52A G19U, for which the self-cleavage was found to be 0.2.
With C52A U18G the figure was 0.82.
Regarding C52A U18C, the self-cleavage came out at 0.93.
For the variant C52A U18A, the self-cleavage was 0.93.
Take C52A: the self-cleavage came to 1.02.
For the variant C52G, the self-cleavage was determined as 1.01.
With C52A G48C the figure was 0.1.
For C52A G48U, the self-cleavage turned out to be 0.07.
With C52A G48A, the self-cleavage amounted to 0.14.
As to G49C U43C, the self-cleavage turned out to be 0.1.
Consider G49C U43A, for which the self-cleavage was 0.08.
Consider G49C U43G, for which the self-cleavage worked out at 0.04.
Take G49C G51U: the self-cleavage was 0.08.
For G49C G51A, the self-cleavage was determined as 0.12.
G49C G51C: the self-cleavage was determined as 0.04.
As for G50A, the self-cleavage amounted to 0.76.
For G50C, the self-cleavage amounted to 1.03.
Regarding G50U, the self-cleavage worked out at 1.02.
With G49A U12C the figure was 0.05; with G49A U12A, 0.08.
For the variant G49A U12G, the self-cleavage was 0.06.
The result for C52A G54C reads 0.87.
Consider C52A G54A, for which the self-cleavage amounted to 0.69.
The result for C52A G54U reads 0.89; that for C52A G30A, 0.04; that for C52A G30U, 0.04.
As to C52A G30C, the self-cleavage is 0.06.
For G51A U12G, the self-cleavage was 0.07.
The result for G51A U12C reads 0.22; that for G51A U12A, 0.22; that for G49A U43C, 0.07.
The result for G49A U43A reads 0.08; that for G49A U43G, 0.08; that for G49U U12C, 0.04.
In the case of G49U U12A, the self-cleavage amounted to 0.09.
For the variant G49U U12G, the self-cleavage stood at 0.07.
With G50U G53C the figure was 0.09; with G50U G53A, 0.61; with G50U G53U, 0.37.
As for G49C U37A, the self-cleavage came to 0.05.
Take G49C U37G: the self-cleavage is 0.08.
Turning to G49C U37C, the self-cleavage worked out at 0.07.
For the variant G49U U43G, the self-cleavage came to 0.06.
For G49U U43A, the self-cleavage came to 0.08.
Regarding G49U U43C, the self-cleavage turned out to be 0.04.
On to C52G G49C, for which the self-cleavage worked out at 0.07.
With C52G G49A the figure was 0.2; with C52G G49U, 0.13.
